The structures appear in SMILES notation. Values after ≈ are worked out from the molar mass of the structure shown.

For orientation: IC50 means the concentration that gives 50% inhibition. In general, CC50 refers to the concentration giving 50% cytotoxicity. Read a high CC50 as lower toxicity to the cells. What is called MIC is the lowest concentration that inhibits growth of the organism.

The nature of series [1]: Drug level in DTT containing buffer treated with 3-((5-Phenyl-1,3,4-oxadiazol-2-yl)thio)benzo[b]thiophene-1,1-dioxide by LC-MS analysis. It is filed as physicochemical.
Series [2] addresses Inosine-5'-monophosphate dehydrogenase (Cryptococcus neoformans var. neoformans serotype D (strain JEC21 /ATCC MYA-565) (Filobasidiella neoformans), UniProt Q5KP44). Put plainly: Inhibition of recombinant Cryptococcus neoformans His-tagged IMPDH expressed in Escherichia coli BL21 (DE3) using IMP as substrate in presence of NAD. The method in brief:
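Recombinant C. neoformans IMPDH (E. coli BL21(DE3) pLysS) at 0.2 µM. IMP and NAD each 500 µM; reaction started with IMP. NADH followed at 340 nm. Compounds tested 20 to 0.02 µM. % activity normalized to no-inhibitor and 20 µM MPA controls, fitted by variable-slope dose-response; n ≥ 3.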

Series [3] addresses Inosine-5'-monophosphate dehydrogenase 1 (Homo sapiens, UniProt P20839). Put plainly: Inhibition of recombinant human His-tagged IMPDH1 expressed in Escherichia coli BL21 (DE3) using IMP as substrate in presence of NAD. The method in brief: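 His-tag-cleaved human IMPDH from E. coli BL21(DE3) pLysS at 0.2 µM. NAD 100 µM, IMP 125 µM; reaction started with IMP. NADH followed at 340 nm. Compounds tested 30 to 0.93 µM. IC50 from variable-slope fit normalized to no-inhibitor and 20 µM MPA controls; n ≥ 3.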

For series [4], the target named is Inosine-5'-monophosphate dehydrogenase 2 (Homo sapiens, UniProt P12268). Put plainly: Inhibition of recombinant human His-tagged IMPDH2 expressed in Escherichia coli BL21 (DE3) using IMP as substrate in presence of NAD.
Series [5] is described as follows: Cytotoxicity against HEK293 cells after 24 hrs by resazurin dye-based fluorescence analysis. It is filed as cell-based. Particulars: human. In outline: (§1)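 Cells seeded at 3000 per well in DMEM with 10% FBS. Compound […], applied as a 2-fold dilution series mixed directly with the cells. Incubated 24 h at 37 °C in 5% CO2, then 10 µM resazurin was added for 3 h. Fluorescence read at ex/em 560/590 nm. DMSO served as negative control.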

Series [6] can be described thus: Cytotoxicity against human HepG2 cells after 24 hrs by resazurin dye-based fluorescence analysis. It is filed as cell-based. In outline: as §1
Series [7] in a line: Drug metabolism in DTT containing buffer assessed as formation of 5-phenyl-1,3,4-oxadiazole-2-thiol by LC-MS analysis. In kind it is physicochemical.
Series [8] deals with Cryptococcus neoformans. Put plainly: Antifungal activity against Cryptococcus neoformans after 24 hrs by two fold serial dilution method.
Series [9] relates to Candida albicans. Put plainly: Antifungal activity against Candida albicans after 24 hrs by OD530 reading based two fold serial dilution method.

Sequence of Inosine-5'-monophosphate dehydrogenase (Q5KP44 whole entry): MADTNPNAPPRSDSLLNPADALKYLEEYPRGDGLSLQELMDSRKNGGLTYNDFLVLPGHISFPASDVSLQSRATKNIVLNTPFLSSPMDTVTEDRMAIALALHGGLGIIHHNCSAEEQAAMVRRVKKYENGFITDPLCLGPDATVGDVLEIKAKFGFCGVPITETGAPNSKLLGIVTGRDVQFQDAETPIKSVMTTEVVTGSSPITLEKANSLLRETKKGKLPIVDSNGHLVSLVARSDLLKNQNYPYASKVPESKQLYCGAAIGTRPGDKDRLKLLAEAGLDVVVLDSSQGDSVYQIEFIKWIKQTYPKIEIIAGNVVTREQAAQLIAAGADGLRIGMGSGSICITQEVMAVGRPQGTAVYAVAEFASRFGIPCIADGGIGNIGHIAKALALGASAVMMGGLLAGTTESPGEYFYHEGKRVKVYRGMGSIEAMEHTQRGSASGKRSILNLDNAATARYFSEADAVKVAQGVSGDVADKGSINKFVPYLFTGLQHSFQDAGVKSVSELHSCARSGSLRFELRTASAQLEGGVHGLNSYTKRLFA
Sequence of Inosine-5'-monophosphate dehydrogenase 1 (P20839 whole entry): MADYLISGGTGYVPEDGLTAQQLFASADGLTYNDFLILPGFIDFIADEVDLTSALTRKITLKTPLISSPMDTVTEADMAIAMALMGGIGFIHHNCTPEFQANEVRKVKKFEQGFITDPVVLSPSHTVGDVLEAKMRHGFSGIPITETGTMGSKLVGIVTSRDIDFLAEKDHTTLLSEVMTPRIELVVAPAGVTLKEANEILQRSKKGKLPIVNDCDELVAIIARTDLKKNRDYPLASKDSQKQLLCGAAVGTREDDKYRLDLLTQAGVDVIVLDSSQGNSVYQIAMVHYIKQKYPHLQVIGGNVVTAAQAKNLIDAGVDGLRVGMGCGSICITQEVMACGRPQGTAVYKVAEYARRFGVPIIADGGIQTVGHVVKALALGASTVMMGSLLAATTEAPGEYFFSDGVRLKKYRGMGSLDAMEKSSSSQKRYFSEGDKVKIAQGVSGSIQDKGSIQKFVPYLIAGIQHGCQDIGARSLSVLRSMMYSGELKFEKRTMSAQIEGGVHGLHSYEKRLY

Consider `S=c1[nH]nc(-c2ccccc2)o1`, for which the Drug metabolism entry in series [1] is “Metabolite_Detected”.
For `O=S1(=O)C=C(Sc2nnc(-c3ccccc3)o2)c2ccccc21`, the results for the IC50 in series [2], in series [3] and in series [4] were 0.37 µM, 5.6 µM and 2.1 µM, respectively. Further, the CC50 at 24 h in series [5] was 3 µM; in [6] it was 20 µM. Moreover, the Drug metabolism result in [7] is recorded as “Metabolite_Detected”. Further, the MIC in series [8] and in [9] was 6 µM (≈ 2.05 µg/mL) in each case.
`O=S1(=O)C=C(Sc2nnc(-c3ccncc3)o2)c2ccccc21`: the IC50 is 0.76 µM in [2], 8.6 µM in [3] and 2.1 µM in [4]. Moreover, the CC50 at 24 h was 4 µM in series [5] and 17 µM in series [6]. Further, the MIC was 9 µM (≈ 3.09 µg/mL) in [8] and 6 µM (≈ 2.06 µg/mL) in series [9].
Consider `O=S1(=O)C=C(Sc2nnc(-c3ccc(Cl)cc3)o2)c2ccccc21`, for which the IC50 turned out to be 0.49 µM in series [2], 11.1 µM in series [3] and 1.5 µM in series [4]. For the same compound, the values for the CC50 at 24 h in series [5] and in [6] were 3 µM and 22 µM, respectively. Further, the MIC turned out to be 16 µM (≈ 6.03 µg/mL) in series [8] and 167 µM (≈ 62.9 µg/mL) in [9].
On to `COc1ccc(-c2nnc(SC3=CS(=O)(=O)c4ccccc43)o2)cc1`, for which the IC50 in [2] was 1.7 µM; in series [3] it was greater than 30 µM; in series [4], greater than 30 µM. Also, the CC50 at 24 h was determined as 2 µM in series [5] and 22 µM in [6]. Besides, the MIC in [8] and in [9] was 172 µM (≈ 64.1 µg/mL) each time.
Turning to `Cc1ccc(-c2nnc(SC3=CS(=O)(=O)c4ccccc43)o2)cc1`, the IC50 in series [2] worked out at 0.41 µM; in series [3] it was 20.3 µM; in [4], 5.7 µM. Besides, the CC50 at 24 h in [5] came out at 3 µM; in series [6], 31 µM. The MIC in series [8] is 22 µM (≈ 7.84 µg/mL); in series [9] it was 90 µM (≈ 32.1 µg/mL).
Regarding `COC(=O)c1ccc(-c2nnc(SC3=CS(=O)(=O)c4ccccc43)o2)cc1`, the IC50 is 0.34 µM in series [2], greater than 30 µM in series [3] and greater than 30 µM in series [4]. Besides, the figures for the CC50 at 24 h in series [5] and in [6] were 4 µM and 18 µM, respectively. Moreover, the figures for the MIC in series [8] and in series [9] were 60 µM (≈ 24 µg/mL) and greater than 160 µM, respectively.
Regarding `COc1cccc(-c2nnc(SC3=CS(=O)(=O)c4ccccc43)o2)c1`, the IC50 in [2] amounted to 0.15 µM; in [3] it was 4.3 µM; in series [4], 1.2 µM. The results for the half-maximal cytotoxic concentration (CC50) at 24 h in [5] and in series [6] were 3 µM and 20 µM, respectively. In addition, the MIC in [8] was 8 µM (≈ 2.98 µg/mL); in [9] it was 172 µM (≈ 64.1 µg/mL).
For `O=S1(=O)C=C(Sc2nnc(-c3ccccn3)o2)c2ccccc21`, the IC50 is 1.06 µM in series [2], 13.2 µM in [3] and 4.2 µM in series [4]. The CC50 at 24 h in [5] turned out to be 5 µM; in [6], 24 µM. The values for the MIC in series [8] and in series [9] were 6 µM (≈ 2.06 µg/mL) and 4 µM (≈ 1.37 µg/mL), respectively.
`O=S1(=O)C=C(Sc2nnc(-c3cccc(Cl)c3)o2)c2ccccc21`: the IC50 in series [2] amounted to 0.4 µM; in series [3] it was 10.1 µM; in series [4], 1.6 µM. For the same compound, the CC50 at 24 h was determined as 6 µM in series [5] and 27 µM in [6]. In addition, the MIC was 6 µM (≈ 2.26 µg/mL) in series [8] and 167 µM (≈ 62.9 µg/mL) in series [9].
Take `COc1ccccc1-c1nnc(SC2=CS(=O)(=O)c3ccccc32)o1`: the results for the IC50 in series [2], in series [3] and in series [4] were 0.48 µM, 9.9 µM and 3.2 µM, respectively. Also, the CC50 at 24 h in series [5] is 3 µM; in series [6], 16 µM. Further, the MIC turned out to be 64 µM (≈ 23.8 µg/mL) in series [8] and 172 µM (≈ 64.1 µg/mL) in series [9].
`O=S1(=O)C=C(Sc2nnc(C3CCCCC3)o2)c2ccccc21`: the IC50 in series [2] was 0.67 µM; in series [3], 7.6 µM; in series [4] it was 2.2 µM. Further, the CC50 at 24 h worked out at 3 µM in series [5] and 15 µM in series [6]. Besides, the MIC in [8] came to 7 µM (≈ 2.44 µg/mL); in series [9], 46 µM (≈ 16 µg/mL).
For `O=S1(=O)C=C(Sc2nnc(-c3ccccc3Cl)o2)c2ccccc21`, the IC50 in series [2] was 0.23 µM; in [3], 7.2 µM; in series [4], 1.2 µM. Besides, the CC50 at 24 h in series [5] was 4 µM; in series [6], 25 µM. For the same compound, the MIC in series [8] came to 6 µM (≈ 2.26 µg/mL); in series [9], 167 µM (≈ 62.9 µg/mL).
In the case of `Nc1ccc(-c2nnc(SC3=CS(=O)(=O)c4ccccc43)o2)cc1`, the IC50 came out at 1.01 µM in series [2], 13.8 µM in [3] and 4.5 µM in series [4]. In addition, the results for the CC50 at 24 h in series [5] and in [6] were 4 µM and 24 µM, respectively. For the same compound, the MIC in series [8] is 33 µM (≈ 11.8 µg/mL); in series [9], greater than 179 µM.
Consider `O=S1(=O)C=C(Sc2nnc(-c3cccnc3)o2)c2ccccc21`, for which the figures for the IC50 in series [2], in [3] and in [4] were 0.59 µM, 6.3 µM and 2.6 µM, respectively. In addition, the CC50 at 24 h in [5] worked out at 4 µM; in [6], 14 µM. In addition, the MIC in [8] and in series [9] was 4 µM (≈ 1.37 µg/mL) throughout.
With `CC(=O)Nc1ccc(-c2nnc(SC3=CS(=O)(=O)c4ccccc43)o2)cc1`, the IC50 in [2] is 0.16 µM; in series [3], 20.4 µM; in series [4], 4.4 µM. Also, the results for the CC50 at 24 h in series [5] and in series [6] were 4 µM and 31 µM, respectively. In addition, the MIC in series [8] and in series [9] was greater than 160 µM in each case.
`C[C@@H]1[C@H](O)[C@@H](C)/C=C/C=C/C=C/C=C/C=C/C=C/C=C/[C@H](O[C@@H]2O[C@H](C)[C@@H](O)[C@H](N)[C@@H]2O)C[C@@H]2O[C@](O)(C[C@@H](O)C[C@@H](O)[C@H](O)CC[C@@H](O)C[C@@H](O)CC(=O)O[C@H]1C)C[C@H](O)[C@H]2C(=O)O` [AMPHOTERICIN B]: the values for the MIC in series [8] and in [9] were 0.25 µM (≈ 0.231 µg/mL) and 0.18 µM (≈ 0.166 µg/mL), respectively.
In the case of `OC(Cn1cncn1)(Cn1cncn1)c1ccc(F)cc1F` [FLUCONAZOLE], the MIC was 0.3 µM (≈ 0.0919 µg/mL) in series [8] and 8 µM (≈ 2.45 µg/mL) in series [9].
`COc1c(C)c2c(c(O)c1C/C=C(\C)CCC(=O)O)C(=O)OC2` [MYCOPHENOLIC ACID]: the IC50 in series [2] was 0.12 µM; in [3], 0.26 µM.
On to `CC/C(=C(\c1ccccc1)c1ccc(OCCN(C)C)cc1)c1ccccc1` [TAMOXIFEN], for which the figures for the CC50 at 24 h in series [5] and in series [6] were […] and […], respectively.

For the origin of these results see ChEMBL document CHEMBL4265991 (Bioorg Med Chem, 2018).
